Data published in ChEMBL document CHEMBL1143198, “Potent, nonpeptide inhibitors of human mast cell tryptase. Synthesis and biological evaluation of novel spirocyclic piperidine amide derivatives” (Bioorg Med Chem Lett, 2008).
Active and inactive are the calls of the source. No cut-off for these calls is given here.

Assays:
Trypsin = Trypsin (Homo sapiens, UniProt P07477+P07478+P35030); test: Inhibition of human trypsin by chromogenic assay; format: protein assay
[1] = Inhibition of human lung beta tryptase by chromogenic assay
[2] = molecular target: Coagulation factor VII (Homo sapiens) (UniProt P08709); test: Inhibition of factor 7a at 10 uM
Chain of Coagulation factor VII (Homo sapiens) (P08709 61-212 limits assumed): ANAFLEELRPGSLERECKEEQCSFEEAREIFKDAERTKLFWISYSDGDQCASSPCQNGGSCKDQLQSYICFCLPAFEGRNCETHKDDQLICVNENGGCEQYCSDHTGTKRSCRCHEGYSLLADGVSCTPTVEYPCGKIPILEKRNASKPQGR
Chain of Coagulation factor VII (Homo sapiens) (P08709 213-466 limits assumed): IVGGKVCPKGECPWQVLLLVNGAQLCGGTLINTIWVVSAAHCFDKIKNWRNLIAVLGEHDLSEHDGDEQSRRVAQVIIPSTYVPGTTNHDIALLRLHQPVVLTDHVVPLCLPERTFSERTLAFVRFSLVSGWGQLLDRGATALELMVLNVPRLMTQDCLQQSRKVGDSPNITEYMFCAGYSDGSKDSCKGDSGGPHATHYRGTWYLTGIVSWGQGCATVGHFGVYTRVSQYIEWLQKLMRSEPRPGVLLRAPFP

[3] = molecular target: Tissue-type plasminogen activator (Homo sapiens) (UniProt P00750); test: Inhibition of tPA at 10 uM
Chain of Tissue-type plasminogen activator (Homo sapiens) (P00750 36-562 limits assumed): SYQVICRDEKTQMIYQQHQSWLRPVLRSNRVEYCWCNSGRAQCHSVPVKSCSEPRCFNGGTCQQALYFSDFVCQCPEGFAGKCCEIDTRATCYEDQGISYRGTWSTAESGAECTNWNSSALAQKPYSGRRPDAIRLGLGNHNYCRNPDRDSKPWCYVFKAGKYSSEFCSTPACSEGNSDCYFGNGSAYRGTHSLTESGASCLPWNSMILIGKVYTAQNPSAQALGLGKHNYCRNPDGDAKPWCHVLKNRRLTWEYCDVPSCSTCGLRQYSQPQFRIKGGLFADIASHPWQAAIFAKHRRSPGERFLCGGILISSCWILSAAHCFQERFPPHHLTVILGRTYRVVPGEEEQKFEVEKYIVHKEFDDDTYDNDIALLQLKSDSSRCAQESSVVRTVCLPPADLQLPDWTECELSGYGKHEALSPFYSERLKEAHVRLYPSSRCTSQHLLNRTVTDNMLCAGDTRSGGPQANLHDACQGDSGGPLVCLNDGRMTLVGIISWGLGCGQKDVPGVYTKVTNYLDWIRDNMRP

[4] = molecular target: Plasminogen (Homo sapiens) (UniProt P00747); test: Inhibition of plasmin at 10 uM
Chain of Plasminogen (Homo sapiens) (P00747 97-580 limits assumed): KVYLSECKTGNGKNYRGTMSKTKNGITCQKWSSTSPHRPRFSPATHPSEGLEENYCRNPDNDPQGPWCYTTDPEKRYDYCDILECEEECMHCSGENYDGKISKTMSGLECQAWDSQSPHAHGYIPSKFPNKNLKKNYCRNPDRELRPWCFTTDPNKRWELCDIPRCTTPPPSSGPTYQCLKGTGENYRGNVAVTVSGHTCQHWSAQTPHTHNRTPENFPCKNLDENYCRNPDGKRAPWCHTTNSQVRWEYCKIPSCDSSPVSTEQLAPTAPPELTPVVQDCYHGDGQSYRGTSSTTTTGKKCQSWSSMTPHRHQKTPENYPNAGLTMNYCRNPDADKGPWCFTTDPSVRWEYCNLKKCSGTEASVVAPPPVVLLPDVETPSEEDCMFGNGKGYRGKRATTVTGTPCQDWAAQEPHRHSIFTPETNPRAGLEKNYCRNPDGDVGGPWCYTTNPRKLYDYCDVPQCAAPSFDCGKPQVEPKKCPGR
Chain of Plasminogen (Homo sapiens) (P00747 581-810 limits assumed): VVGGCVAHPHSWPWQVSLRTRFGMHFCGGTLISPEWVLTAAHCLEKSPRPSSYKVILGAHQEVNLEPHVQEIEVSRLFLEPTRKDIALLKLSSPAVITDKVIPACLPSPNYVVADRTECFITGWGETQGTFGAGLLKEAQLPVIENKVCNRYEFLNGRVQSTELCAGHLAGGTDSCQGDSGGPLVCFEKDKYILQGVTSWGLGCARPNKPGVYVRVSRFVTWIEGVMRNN

[5] = molecular target: Cathepsin G (Homo sapiens) (UniProt P08311); test: Inhibition of cathepsin G at 50 uM
Chain of Cathepsin G (Homo sapiens) (P08311 whole entry): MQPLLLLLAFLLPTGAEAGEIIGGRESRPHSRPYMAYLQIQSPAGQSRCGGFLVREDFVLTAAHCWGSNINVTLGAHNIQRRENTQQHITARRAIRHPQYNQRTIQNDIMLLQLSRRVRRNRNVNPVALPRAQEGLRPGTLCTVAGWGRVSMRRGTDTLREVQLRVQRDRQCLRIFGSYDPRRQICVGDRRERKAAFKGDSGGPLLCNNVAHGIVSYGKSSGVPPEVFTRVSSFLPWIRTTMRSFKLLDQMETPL

[6] = molecular target: Plasma kallikrein (Homo sapiens) (UniProt P03952); test: Inhibition of kallikrein at 10 uM
Chain of Plasma kallikrein (Homo sapiens) (P03952 20-390 limits assumed): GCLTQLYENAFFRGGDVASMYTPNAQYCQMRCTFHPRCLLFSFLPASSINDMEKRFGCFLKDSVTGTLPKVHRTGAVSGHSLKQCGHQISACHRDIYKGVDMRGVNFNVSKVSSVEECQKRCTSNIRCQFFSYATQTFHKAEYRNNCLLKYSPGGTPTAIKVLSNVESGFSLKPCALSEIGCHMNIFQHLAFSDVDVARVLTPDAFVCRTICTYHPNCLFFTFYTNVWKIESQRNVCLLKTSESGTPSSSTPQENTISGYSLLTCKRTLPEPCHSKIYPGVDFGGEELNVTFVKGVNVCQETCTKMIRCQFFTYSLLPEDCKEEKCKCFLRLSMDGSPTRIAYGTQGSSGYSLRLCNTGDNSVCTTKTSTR
Chain of Plasma kallikrein (Homo sapiens) (P03952 391-638 limits assumed): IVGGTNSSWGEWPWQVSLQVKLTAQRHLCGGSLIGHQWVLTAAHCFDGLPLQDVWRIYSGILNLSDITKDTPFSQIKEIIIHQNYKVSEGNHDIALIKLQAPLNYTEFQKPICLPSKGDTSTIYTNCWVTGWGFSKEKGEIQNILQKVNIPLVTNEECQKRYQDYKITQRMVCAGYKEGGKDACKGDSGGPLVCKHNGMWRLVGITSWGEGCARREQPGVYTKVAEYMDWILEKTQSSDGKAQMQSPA

Ovis aries [7] = test: Antiinflammatory activity in Ascaris suum-sensitized sheep asthma model assessed as increase in airway hyperactivity at 30 mg/kg, po BID after 24 hrs relative to carbachol; format: functional, organism-based; set-up: dose 30 mg/kg
Summary of the method: (§1)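 Conscious, antigen-sensitized allergic sheep were dosed by oral gavage with the benzoate salt at 30 mg/kg twice on Day 1, and on Day 2 at 2 h before antigen challenge. Airway resistance (SR_L) was monitored for 8 h after challenge: early phase 0–4 h, late phase 4–8 h. Airway hyper-reactivity to carbachol (PC₄₀₀) was measured at 24 h.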

[8] = molecular target: Coagulation factor X (Homo sapiens) (UniProt P00742); test: Inhibition of factor 10a at 50 uM
Chain of Coagulation factor X (Homo sapiens) (P00742 41-179 limits assumed): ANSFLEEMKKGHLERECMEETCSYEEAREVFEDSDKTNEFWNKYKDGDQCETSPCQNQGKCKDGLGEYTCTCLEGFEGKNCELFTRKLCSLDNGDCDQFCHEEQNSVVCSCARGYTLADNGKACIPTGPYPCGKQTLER
Chain of Coagulation factor X (Homo sapiens) (P00742 235-488 limits assumed): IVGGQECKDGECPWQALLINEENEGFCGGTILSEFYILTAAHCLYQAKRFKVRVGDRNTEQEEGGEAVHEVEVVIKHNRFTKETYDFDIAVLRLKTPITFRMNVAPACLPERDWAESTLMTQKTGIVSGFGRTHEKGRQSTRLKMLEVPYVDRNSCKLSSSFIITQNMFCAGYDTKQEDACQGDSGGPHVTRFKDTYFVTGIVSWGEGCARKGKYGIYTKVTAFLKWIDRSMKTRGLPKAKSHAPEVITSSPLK

[9] = molecular target: Urokinase-type plasminogen activator (Homo sapiens) (UniProt P00749); test: Inhibition of uPA at 10 uM
[10] = Inhibition of chymotrypsin at 10 uM
[11] = molecular target: Prothrombin (Homo sapiens) (UniProt P00734); test: Inhibition of thrombin at 10 uM
[12] = Inhibition of streptokinase at 10 uM
[13] = molecular target: Neutrophil elastase (Homo sapiens) (UniProt P08246); test: Inhibition of human leukocyte elastase at 10 uM
Chymase (Homo sapiens) = Chymase (Homo sapiens) (UniProt P23946); test: Inhibition of chymase at 50 uM
Chain of Chymase (Homo sapiens) (P23946 whole entry): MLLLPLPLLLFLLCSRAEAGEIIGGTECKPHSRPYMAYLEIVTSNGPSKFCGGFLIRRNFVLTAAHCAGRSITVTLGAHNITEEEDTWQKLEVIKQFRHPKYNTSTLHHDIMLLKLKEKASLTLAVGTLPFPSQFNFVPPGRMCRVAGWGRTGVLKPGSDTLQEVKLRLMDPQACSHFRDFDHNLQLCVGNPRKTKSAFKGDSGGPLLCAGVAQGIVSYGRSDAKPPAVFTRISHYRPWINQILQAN

Ovis aries [14] = test: Antiinflammatory activity in Ascaris suum-sensitized sheep asthma model assessed as blockade of early-phase airway response at 30 mg/kg, po BID after 8 hrs; format: functional, organism-based; set-up: dose 30 mg/kg; summary of the method: as §1
Ovis aries [15] = test: Antiinflammatory activity in Ascaris suum-sensitized sheep asthma model assessed as blockade of late-phase airway response at 30 mg/kg, po BID after 8 hrs; format: functional, organism-based; set-up: dose 30 mg/kg; summary of the method: as §1
Homo sapiens [16] = species on record: Homo sapiens; test: Inhibition of human recombinant beta tryptase at 50 uM by chromogenic assay; conditions: in the assay text read “human lung beta tryptase” for “human recombinant beta tryptase”
Summary of the method: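 A405 followed for 15 min at 22 °C after enzyme addition. Percent inhibition at 50 µM compared initial velocities with and without inhibitor.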

[17] = Half life in orally dosed rat; format: ADME, organism-based; conditions: in vivo, po
[18] = Oral bioavailability in dog; format: ADME, organism-based, Canis lupus familiaris; conditions: in vivo
monoamine oxidase B = test: Stability in presence of monoamine oxidase B after 30 mins; format: ADME; conditions: read-out: Stability
Summary of the method: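 The compound was tested as an MAO-B substrate, with parent remaining measured at 30 min. Benzylamine was run as a reference substrate.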

Canis familiaris = test: Volume of distribution in orally dosed dog; format: ADME, organism-based, Canis lupus familiaris; conditions: in vivo, po
Cytochrome P450 3A4 = Cytochrome P450 3A4 (Homo sapiens, UniProt P08684); test: Inhibition of human CYP3A4; format: ADME
Summary of the method: (§2)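 IC50 for cytochrome P450 isozyme inhibition was measured in isolated human liver microsomes.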

Rattus norvegicus = test: Volume of distribution in orally dosed rat; format: ADME, organism-based; conditions: in vivo, po
Cytochrome P450 2C9 = Cytochrome P450 2C9 (Homo sapiens, UniProt P11712); test: Inhibition of human CYP2C9; format: ADME; summary of the method: as §2
[19] = Oral bioavailability in rat; format: ADME, organism-based; conditions: in vivo
Cytochrome P450 1A2 = Cytochrome P450 1A2 (Homo sapiens, UniProt P05177); test: Inhibition of human CYP1A2; format: ADME; summary of the method: as §2
Chain of Cytochrome P450 1A2 (P05177 whole entry): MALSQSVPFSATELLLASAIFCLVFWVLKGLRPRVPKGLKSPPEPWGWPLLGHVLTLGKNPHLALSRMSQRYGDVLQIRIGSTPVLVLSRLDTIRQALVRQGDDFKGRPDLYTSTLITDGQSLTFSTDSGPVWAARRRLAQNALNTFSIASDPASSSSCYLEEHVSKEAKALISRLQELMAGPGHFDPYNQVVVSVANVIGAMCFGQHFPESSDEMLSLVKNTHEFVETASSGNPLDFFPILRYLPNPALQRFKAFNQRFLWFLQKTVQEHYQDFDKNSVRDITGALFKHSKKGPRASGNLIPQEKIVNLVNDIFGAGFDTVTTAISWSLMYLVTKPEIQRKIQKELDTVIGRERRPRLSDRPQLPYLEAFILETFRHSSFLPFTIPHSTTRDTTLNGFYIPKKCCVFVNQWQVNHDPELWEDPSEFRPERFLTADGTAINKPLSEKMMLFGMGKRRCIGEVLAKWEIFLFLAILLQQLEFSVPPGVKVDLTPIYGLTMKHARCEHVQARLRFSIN

[20] = Half life in orally dosed dog; format: ADME, organism-based, Canis lupus familiaris; conditions: in vivo, po
[21] = Metabolic stability in human liver microsomes after 60 mins; format: ADME, Microsome; conditions: read-out: Stability
[22] = Cmax in orally dosed rat; format: ADME, organism-based; set-up: route oral; conditions: in vivo, po
Cytochrome P450 2D6 = Cytochrome P450 2D6 (Homo sapiens, UniProt P10635); test: Inhibition of human CYP2D6; format: ADME; summary of the method: as §2
Cytochrome P450 2C19 = Cytochrome P450 2C19 (Homo sapiens, UniProt P33261); test: Inhibition of human CYP2C19; format: ADME; summary of the method: as §2
[23] = molecular target: Amine oxidase [flavin-containing] A (Homo sapiens, UniProt P21397); test: Inhibition of monoamine oxidase A
Chain of Amine oxidase [flavin-containing] A (P21397 whole entry): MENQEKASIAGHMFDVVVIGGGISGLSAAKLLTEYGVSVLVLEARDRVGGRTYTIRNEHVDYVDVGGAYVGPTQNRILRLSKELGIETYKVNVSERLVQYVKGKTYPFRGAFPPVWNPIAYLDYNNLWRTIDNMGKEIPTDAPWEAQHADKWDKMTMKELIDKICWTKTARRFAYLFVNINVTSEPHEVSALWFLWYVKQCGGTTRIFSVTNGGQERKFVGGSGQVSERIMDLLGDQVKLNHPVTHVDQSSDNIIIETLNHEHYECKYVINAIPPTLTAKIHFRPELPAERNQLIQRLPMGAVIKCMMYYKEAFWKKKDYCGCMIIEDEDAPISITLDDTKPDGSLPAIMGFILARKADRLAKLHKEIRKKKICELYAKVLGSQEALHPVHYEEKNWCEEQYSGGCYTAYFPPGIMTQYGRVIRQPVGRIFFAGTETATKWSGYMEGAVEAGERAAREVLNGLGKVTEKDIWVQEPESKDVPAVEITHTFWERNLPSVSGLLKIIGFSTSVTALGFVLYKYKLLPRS

[24] = Cmax in orally dosed dog; format: ADME, organism-based, Canis lupus familiaris; set-up: route oral; conditions: in vivo, po
[25] = molecular target: Amine oxidase [flavin-containing] B (Homo sapiens, UniProt P27338); test: Inhibition of monoamine oxidase B
Chain of Amine oxidase [flavin-containing] B (P27338 whole entry): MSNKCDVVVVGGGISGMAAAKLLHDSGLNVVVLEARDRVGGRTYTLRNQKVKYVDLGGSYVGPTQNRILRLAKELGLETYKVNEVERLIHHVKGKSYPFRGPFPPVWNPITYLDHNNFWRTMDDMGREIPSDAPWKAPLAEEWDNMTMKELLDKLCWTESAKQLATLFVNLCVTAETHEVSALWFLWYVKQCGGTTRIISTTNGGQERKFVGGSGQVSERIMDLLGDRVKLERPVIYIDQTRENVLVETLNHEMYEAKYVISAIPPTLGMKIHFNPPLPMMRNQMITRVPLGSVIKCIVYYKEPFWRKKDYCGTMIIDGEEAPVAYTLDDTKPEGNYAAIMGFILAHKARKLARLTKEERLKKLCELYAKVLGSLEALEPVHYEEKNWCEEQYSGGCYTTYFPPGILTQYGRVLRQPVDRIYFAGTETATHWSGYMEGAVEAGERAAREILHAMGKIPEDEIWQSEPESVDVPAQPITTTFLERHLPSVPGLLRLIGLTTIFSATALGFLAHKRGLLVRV

[26] = Metabolic stability in human liver microsomes assessed as half life; format: ADME, Microsome
Homo sapiens [27] = species on record: Homo sapiens; test: Ratio of IC50 for human trypsin to IC50 for human tryptase
Summary of the method: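 Human lung β-tryptase: 1 nM, H-D-HHT-Ala-Arg-pNA 500 µM, Tris/Hepes/NaCl/PEG buffer, pH 7.4. Human pancreatic trypsin: 1.8 nM, N-α-Z-D-Arg-Gly-Arg-pNA 60 µM, 200 mM NaCl, 50 mM Hepes, 0.5% octyl glucoside, pH 7.4.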

Cavia porcellus [28] = test: Antiinflammatory activity in ovalbumin-sensitized guinea pig asthma model assessed as reduction in total lung resistance at 20 mg/kg, po BID for 3 days relative to control; format: functional; set-up: scale not given: the % may be the effect or the level left
Summary of the method: (§3)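 Ovalbumin-sensitized guinea pigs received the benzoate salt orally at 20 mg/kg twice daily for 3 days, then once on Day 4 at 2 h before ovalbumin challenge.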

Cavia porcellus [29] = test: Antiinflammatory activity in ovalbumin-sensitized guinea pig asthma model assessed as increase in dynamic lung compliance at 20 mg/kg, po BID for 3 days relative to control; format: functional; summary of the method: as §3
Plasma = test: Drug level in sheep plasma; format: ADME, cell-free, Ovis aries
Cavia porcellus [30] = test: Antiinflammatory activity in ovalbumin-sensitized guinea pig asthma model assessed as reduction in total WBC cell count at 20 mg/kg, po BID for 3 days relative to control; format: functional; set-up: scale not given: the % may be the effect or the level left; summary of the method: as §3

| SMILES | IC50 (Trypsin) | IC50 [1] | Ki [1] | other results |
| --- | --- | --- | --- | --- |
| NCc1ccc2c(c1)C1(CCN(C(=O)c3ccc(CCc4ccccc4)o3)CC1)CO2 | 47000 nM | 82 nM | – | – |
| NCc1ccc2c(c1)C1(CCN(C(=O)c3ccc(C#Cc4ccccc4)o3)CC1)CN2 | > 50000 nM | 23 nM | – | – |
| CS(=O)(=O)N1CC2(CCN(C(=O)c3ccc(C#Cc4ccccc4)o3)CC2)c2cc(CN)ccc21 | > 50000 nM | 1.8 nM | 7.1 nM | – |
| N/N=C(\N)c1ccc2c(c1)C1(CCN(C(=O)c3ccc(C#Cc4ccccc4)o3)CC1)CO2 | > 50000 nM | 59 nM | – | – |
| Cc1ccccc1C#Cc1ccc(C(=O)N2CCC3(CC2)COc2ccc(CN)cc23)o1 | 12000 nM | 1.2 nM | 4 nM | – |
| NCc1ccc2c(c1)C1(CCN(C(=O)c3ccc(C#Cc4ccccc4)o3)CC1)CO2 [listing 1 of 2 here] | – | – | – | inhibition [2]: < 15%; inhibition [3]: < 15%; inhibition [4]: < 15%; inhibition [5]: < 30%; inhibition [6]: < 15%; Activity (Ovis aries [7]): Active; inhibition [8]: < 30%; inhibition [9]: < 15%; inhibition [10]: < 15%; inhibition [11]: < 15%; inhibition [12]: < 15%; inhibition [13]: < 15%; inhibition (Chymase (Homo sapiens)): < 30%; Activity (Ovis aries [14]): inactive; Activity (Ovis aries [15]): Active |
| C/N=C(/N)c1ccc2c(c1)C1(CCN(C(=O)c3ccc(C#Cc4ccccc4)o3)CC1)CO2 | > 50000 nM | 780 nM | – | – |
| COc1ccccc1C#Cc1ccc(C(=O)N2CCC3(CC2)COc2ccc(CN)cc23)o1 | 5500 nM | 13 nM | – | – |
| Cc1ccc(C#Cc2ccc(C(=O)N3CCC4(CC3)COc3ccc(CN)cc34)o2)cc1 | 13000 nM | 8.3 nM | – | – |
| NC(=O)c1ccc2c(c1)C1(CCN(C(=O)c3ccc(C#Cc4ccccc4)o3)CC1)CO2 | 39000 nM | – | – | inhibition (Homo sapiens [16]): 29% |
| NCc1cccc(C2CCN(C(=O)c3ccc(C#Cc4ccccc4F)o3)CC2)c1 | – | – | 31 nM | – |
| CC(C)(C)c1ccc(C#Cc2ccc(C(=O)N3CCC4(CC3)COc3ccc(CN)cc34)o2)cc1 | 13000 nM | 700 nM | – | – |
| NCc1ccc2c(c1)C1(CCN(C(=O)c3ccc(C#Cc4ccc(O)cc4)o3)CC1)CO2 | 23000 nM | 3200 nM | – | – |
| NCc1ccc2c(c1)C1(CCN(C(=O)c3ccc(C#Cc4ccccc4)o3)CC1)CO2 [listing 2 of 2 here] | 18000 nM | – | – | half-life [17]: 7 h; bioavailability [18]: 65%; remaining at 0.5 h (monoamine oxidase B): 95%; Vd (Canis familiaris): 16 L/kg; Ki (Trypsin): 2500 nM; IC50 (Cytochrome P450 3A4): > 20000 nM; Vd (Rattus norvegicus): 17 L/kg; IC50 (Cytochrome P450 2C9): > 20000 nM; bioavailability [19]: 100%; IC50 (Cytochrome P450 1A2): > 20000 nM; half-life [20]: 27 h; remaining at 1 h [21]: 100%; Cmax [22]: 1100 nM; IC50 (Cytochrome P450 2D6): > 20000 nM; IC50 (Cytochrome P450 2C19): > 20000 nM; IC50 [23]: 23000 nM; Cmax [24]: 900 nM; IC50 [25]: 72000 nM; half-life [26]: > 1.67 h |
| NCc1ccc2c(c1)C1(CC2)CCN(C(=O)c2ccc(C#Cc3ccccc3)o2)CC1 | 7700 nM | 3.1 nM | – | – |
| CC(=O)N1CC2(CCN(C(=O)c3ccc(C#Cc4ccccc4)o3)CC2)c2cc(CN)ccc21 | > 50000 nM | 15 nM | – | – |
| NCc1ccc2c(c1)C1(CCN(C(=O)c3ccc(C#Cc4ccccc4Cl)o3)CC1)CO2 | 38000 nM | 5.2 nM | 3.4 nM | – |
| NCc1ccc2c(c1)C1(CCN(C(=O)c3ccc(C#Cc4ccccc4)o3)CC1)CN2S(=O)(=O)c1ccccc1 | 6700 nM | 5.7 nM | 16 nM | – |
| N=C(N)c1ccc2c(c1)C1(CCN(C(=O)c3ccc(C#Cc4ccccc4)o3)CC1)CO2 | 1400 nM | 4.5 nM | – | Ratio IC50 (Homo sapiens [27]): 300 |
| NCc1ccc2c(c1)C1(CCN(C(=O)c3ccc(Sc4ccccc4)o3)CC1)CO2 | 9100 nM | 90 nM | – | – |
| NCc1ccc2c(c1)C1(CCN(C(=O)c3ccc(-c4ccccc4)o3)CC1)CO2 | 8600 nM | 28 nM | – | – |
| NCc1cccc(C2CCN(C(=O)c3ccc(C#Cc4ccccc4)o3)CC2)c1 | – | – | 8.7 nM | – |
| NCc1ccc2c(c1)C1(CCN(C(=O)c3ccc(C#Cc4ccccc4F)o3)CC1)CO2 | 12000 nM | 4.3 nM | 3 nM | – |
| NCc1ccc2c(c1)C1(CCN(C(=O)c3ccc(C#Cc4ccccc4)o3)CC1)CO2.O=C(O)c1ccccc1 | – | – | – | Activity (Cavia porcellus [28]): 90%; Activity (Cavia porcellus [29]): 65%; concentration (Plasma): 400 nM; Activity (Cavia porcellus [30]): 20% |
| CC(=O)N1C[C@H](O)C[C@H]1C(=O)NC(CCCNC(=N)N)C(=O)c1nc2ccccc2s1 (some centres not stated) | – | 13 nM | 10 nM | – |
